According to ChEMBL document CHEMBL4196173, “Stabilized β-Hairpin Peptide Inhibits Insulin Degrading Enzyme” (J Med Chem, 2018):
Bridge positions count the residues as written; N and C are the ends. Square brackets hold non-standard residues; d marks the D form. Peptide text beside a SMILES is read from it. * marks the point of attachment. Ileψ(thiazoline)Cys = CC[C@H](C)[C@H](N)C1=N[C@H](C(=O)*)CS1; dOrn = NCCC[C@@H](N)C(=O)O

Assays:
Insulin-degrading enzyme = target: T1, Insulin-degrading enzyme (Mus musculus, UniProt Q9JHR7); assay: Inhibition of mouse His-tagged IDE (42 to 1019 residues) using fluorophore/quencher-tagged RPPGFSAFK(Dnp)-OH peptide as substrate preincubated for 10 mins followed by substrate addition measured over 5 mins by TR-FRET assay
T1 sequence (Q9JHR7 whole entry): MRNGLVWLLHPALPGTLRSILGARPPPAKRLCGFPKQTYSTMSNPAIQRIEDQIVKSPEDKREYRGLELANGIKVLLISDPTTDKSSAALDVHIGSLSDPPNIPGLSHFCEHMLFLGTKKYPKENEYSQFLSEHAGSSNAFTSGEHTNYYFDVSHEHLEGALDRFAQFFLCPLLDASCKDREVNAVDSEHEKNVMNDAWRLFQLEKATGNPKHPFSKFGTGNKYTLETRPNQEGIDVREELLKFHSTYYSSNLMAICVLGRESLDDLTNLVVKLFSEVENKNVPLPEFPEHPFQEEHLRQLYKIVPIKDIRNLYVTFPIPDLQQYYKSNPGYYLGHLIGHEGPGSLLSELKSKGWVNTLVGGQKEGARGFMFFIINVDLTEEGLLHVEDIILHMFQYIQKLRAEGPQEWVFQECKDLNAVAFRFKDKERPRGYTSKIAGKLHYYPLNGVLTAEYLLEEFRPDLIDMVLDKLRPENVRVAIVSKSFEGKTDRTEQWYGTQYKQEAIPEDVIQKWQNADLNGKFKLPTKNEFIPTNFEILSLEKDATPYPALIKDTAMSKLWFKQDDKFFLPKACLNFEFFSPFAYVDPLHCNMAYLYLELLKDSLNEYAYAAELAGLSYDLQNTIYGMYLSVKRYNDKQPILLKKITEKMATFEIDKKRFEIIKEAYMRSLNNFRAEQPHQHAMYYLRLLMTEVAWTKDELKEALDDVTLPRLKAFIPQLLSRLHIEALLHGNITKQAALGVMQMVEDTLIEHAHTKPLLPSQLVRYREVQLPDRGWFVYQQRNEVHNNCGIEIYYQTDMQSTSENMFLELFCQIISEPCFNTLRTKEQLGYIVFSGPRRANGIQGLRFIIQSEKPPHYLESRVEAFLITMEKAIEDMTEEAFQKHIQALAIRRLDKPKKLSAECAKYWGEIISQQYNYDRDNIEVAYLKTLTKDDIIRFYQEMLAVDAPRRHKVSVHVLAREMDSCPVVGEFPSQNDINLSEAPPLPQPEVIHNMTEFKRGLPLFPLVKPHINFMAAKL

[1] = Drug uptake in human HeLa cells at 5 uM using FITC-labeled compound after 2 hrs at 310 K by DAPI-staining based confocal microscopy; assay type: ADME, cell-based
[2] = Drug uptake in human HeLa cells at 5 uM using FITC-labeled compound after 2 hrs at 310 K by trypan blue-fluorescence based FACS analysis; assay type: ADME, cell-based
In short: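 HeLa cells were grown overnight in DMEM with 10% FBS, then given 5 μM FITC-labelled peptide in FBS-free medium for 2 h at 310 K. Cells were washed with PBS and 0.4% trypan blue, trypsinized and washed. Mean fluorescence was measured by flow cytometry with gated cell counts. Three independent experiments.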

[3] = Hemolytic activity against mouse RBC at 300 uM after 1 hr at 310 K; assay type: ADME, cell-based, Erythrocyte; conditions: mouse red blood cells (erythrocytes), read-out: Activity
In short: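 Fresh mouse red cells were washed six times and suspended at 1 × 10^8 cells/mL in PBS. Peptides at 2.3–300 μM were added for 1 h at 310 K. After centrifugation, hemoglobin in the supernatant was read at 576 nm. PBS served as 0% and 0.1% Triton X-100 as 100% lysis. Three independent experiments in duplicate.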

HeLa = assay: Cytotoxicity against human HeLa cells assessed as reduction in cell viability at <300 uM after 24 hrs at 310 K by MTT assay; assay type: cell-based
In short: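 HeLa cells were grown overnight in DMEM with 10% FBS, then exposed to serial dilutions starting at 300 μM in medium with 5% FBS for 24 h at 310 K under 5% CO2. MTT was added for a further 4 h and formazan absorbance read at 490 nm. Three independent experiments in duplicate.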

## CC(C)C[C@H](NC(=O)[C@H](C)NC(=O)[C@H](CCC(=O)O)NC(=O)[C@@H]1CCCN1C(=O)[C@H]1CCCN1C(=O)[C@H](Cc1ccccc1)NC(=O)[C@H](CCCNC(=N)N)NC(=O)[C@H](Cc1c[nH]c2ccccc12)NC(=O)[C@@H](N)CCC(=O)O)C(=O)N[C@@H](Cc1ccc(O)cc1)C(=O)N[C@@H](CC(C)C)C(=O)N[C@H](C(N)=O)C(C)C
Insulin-degrading enzyme
  IC50: 86 nM

## CC(C)C[C@H](NC(=O)[C@@H]1CNC(=O)C[C@H](NC(=O)[C@H](Cc2ccccc2)NC(=O)[C@H](CCCNC(=N)N)NC(=O)[C@H](Cc2c[nH]c3ccccc23)NC(=O)[C@@H](N)CCC(=O)O)C(=O)NCC(=O)NCC(=O)NCC(=O)N2CCC[C@@H]2C(=O)N2CCC[C@H]2C(=O)N[C@@H](CCC(=O)O)C(=O)N1)C(=O)N[C@@H](Cc1ccc(O)cc1)C(=O)N[C@@H](CC(C)C)C(=O)N[C@H](C(=O)N[C@@H](CS)C(=O)NCC(N)=O)C(C)C
Insulin-degrading enzyme
  IC50: 44 nM
[1]
  Drug uptake: Active
[2]
  Drug uptake: Active

## CC(C)C[C@H](NC(=O)[C@H](C)NC(=O)[C@H](CCC(=O)O)NC(=O)[C@@H]1CCCN1C(=O)[C@H]1CCCN1C(=O)[C@H](Cc1ccccc1)NC(=O)[C@H](CCCNC(=N)N)NC(=O)[C@H](Cc1c[nH]c2ccccc12)NC(=O)[C@@H](N)CCC(=O)O)C(=O)N[C@@H](Cc1ccc(O)cc1)C(N)=O
Insulin-degrading enzyme
  IC50: 601 nM

## CC(C)C[C@H](NC(=O)[C@H](C)NC(=O)[C@H](CCC(=O)O)NC(=O)[C@@H]1CCCN1C(=O)[C@H]1CCCN1C(=O)[C@H](Cc1ccccc1)NC(=O)[C@@H](N)CCCNC(=N)N)C(=O)N[C@@H](Cc1ccc(O)cc1)C(=O)N[C@@H](CC(C)C)C(=O)N[C@H](C(N)=O)C(C)C
Insulin-degrading enzyme
  IC50: > 20000 nM

## CC(C)C[C@H](NC(=O)[C@H](C)NC(=O)[C@@H](N)CCC(=O)O)C(=O)N[C@@H](Cc1ccc(O)cc1)C(=O)N[C@@H](CC(C)C)C(=O)N[C@H](C(=O)N[C@@H](CS)C(=O)NCC(=O)N1CCC[C@@H]1C(=O)N1CCC[C@H]1C(=O)N[C@@H](Cc1ccccc1)C(=O)N[C@@H](CCCNC(=N)N)C(=O)N[C@@H](Cc1c[nH]c2ccccc12)C(=O)N[C@@H](CCC(=O)O)C(N)=O)C(C)C
Insulin-degrading enzyme
  IC50: 170 nM

## CC[C@H](C)[C@H](N)C1=N[C@H](C(=O)N[C@@H](CC(C)C)C(=O)N[C@H](CCC(=O)O)C(=O)N[C@H](C(=O)N[C@H]2CCCCNC(=O)[C@H](CC(N)=O)NC(=O)[C@@H](CC(=O)O)NC(=O)[C@H](Cc3cnc[nH]3)NC(=O)[C@@H](Cc3ccccc3)NC(=O)[C@H]([C@@H](C)CC)NC(=O)[C@@H](CCCN)NC2=O)[C@@H](C)CC)CS1 [BACITRACIN] ({Ileψ(thiazoline)Cys}-L[dE]IK[dOrn]I[dF]H[dD]N; lactam 4-C)
Insulin-degrading enzyme
  IC50: > 200000 nM

## CC(C)C[C@H](NC(=O)[C@H](C)NC(=O)[C@H](CCC(=O)O)NC(=O)[C@@H]1CCCN1C(=O)[C@H]1CCCN1C(=O)[C@H](Cc1ccccc1)NC(=O)[C@H](CCCNC(=N)N)NC(=O)[C@H](Cc1c[nH]c2ccccc12)NC(=O)[C@@H](N)CCC(=O)O)C(=O)N[C@@H](Cc1ccc(O)cc1)C(=O)N[C@@H](CC(C)C)C(=O)N[C@H](C(=O)N[C@H](CS)C(=O)NCC(N)=O)C(C)C
Insulin-degrading enzyme
  IC50: 74 nM
[1]
  Drug uptake: Active
[2]
  Drug uptake: Active

## CC(C)C[C@H](NC(=O)[C@@H]1CSC[C@H](NC(=O)[C@H](Cc2ccccc2)NC(=O)[C@H](CCCNC(=N)N)NC(=O)[C@H](Cc2c[nH]c3ccccc23)NC(=O)[C@@H](N)CCC(=O)O)C(=O)NCC(=O)N2CCC[C@@H]2C(=O)N2CCC[C@H]2C(=O)N[C@@H](CCC(=O)O)C(=O)N1)C(=O)N[C@@H](Cc1ccc(O)cc1)C(=O)N[C@@H](CC(C)C)C(=O)N[C@H](C(=O)N[C@H](CS)C(=O)NCC(N)=O)C(C)C
Insulin-degrading enzyme
  IC50: 60 nM

## CC(C)C[C@H](NC(=O)[C@H](C)NC(=O)[C@H](CCC(=O)O)NC(=O)CNC(=O)CNC(=O)[C@H](Cc1ccccc1)NC(=O)[C@H](CCCNC(=N)N)NC(=O)[C@H](Cc1c[nH]c2ccccc12)NC(=O)[C@@H](N)CCC(=O)O)C(=O)N[C@@H](Cc1ccc(O)cc1)C(=O)N[C@@H](CC(C)C)C(=O)N[C@H](C(=O)N[C@@H](CS)C(=O)NCC(N)=O)C(C)C (H-EWRFGGEALYLVCG-NH2)
Insulin-degrading enzyme
  IC50: 300 nM
[1]
  Drug uptake: Active
[2]
  Drug uptake: Active
[3]
  hemolysis at 1 h, 300 µM: < 10%

## CC(C)C[C@H](NC(=O)[C@H](C)NC(=O)[C@@H](N)CCC(=O)O)C(=O)N[C@@H](Cc1ccc(O)cc1)C(=O)N[C@@H](CC(C)C)C(=O)N[C@H](C(=O)N[C@@H](CS)C(=O)NCC(N)=O)C(C)C (H-EALYLVCG-NH2)
Insulin-degrading enzyme
  IC50: 230 nM

## CC(C)C[C@H](NC(=O)[C@H](C)NC(=O)[C@H](CCC(=O)O)NC(=O)[C@@H]1CCCN1C(=O)[C@H]1CCCN1C(=O)[C@H](Cc1ccccc1)NC(=O)[C@@H](N)CCCNC(=N)N)C(=O)N[C@@H](Cc1ccc(O)cc1)C(N)=O
Insulin-degrading enzyme
  IC50: > 20000 nM

## CC(C)C[C@H](NC(=O)[C@@H]1CSC[C@H](NC(=O)[C@H](Cc2ccccc2)NC(=O)[C@H](CCCNC(=N)N)NC(=O)[C@H](Cc2c[nH]c3ccccc23)NC(=O)[C@@H](N)CCC(=O)O)C(=O)NCC(=O)NCC(=O)NCC(=O)N2CCC[C@@H]2C(=O)N2CCC[C@H]2C(=O)N[C@@H](CCC(=O)O)C(=O)N1)C(=O)N[C@@H](Cc1ccc(O)cc1)C(=O)N[C@@H](CC(C)C)C(=O)N[C@H](C(=O)N[C@H](CS)C(=O)NCC(N)=O)C(C)C
Insulin-degrading enzyme
  IC50: 77 nM

## CC(=O)N[C@@H](CCC(=O)O)C(=O)N[C@@H](Cc1ccccc1)C(=O)N[C@@H](CC(C)C)C(=O)N[C@@H](Cc1c[nH]c2ccccc12)C(=O)N[C@@H](C)C(=O)NCC(=O)N1CCC[C@@H]1C(=O)N1CCC[C@H]1C(=O)N[C@@H](Cc1ccc(O)cc1)C(=O)N[C@@H](C)C(=O)N[C@@H](CS)C(=O)N[C@H](C(=O)NCC(=O)N[C@@H](CCCNC(=N)N)C(=O)N[C@@H](CC(C)C)C(=O)N[C@@H](CCC(=O)O)C(N)=O)C(C)C
HeLa
  Activity: Non-Toxic
[3]
  hemolysis at 1 h, 300 µM: < 10%
